What was measured:
Type in all cases: functional
[1] = tested on: TK-10; experiment: Growth inhibition of human TK-10 cells incubated for 48 hrs by sulforhodamine B assay; conditions: for CC50: read-out: LC50 (the source's name)
How it was run: (§1)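 NCI DTP 60-line human tumour panel. Dose-response curves were run only for ligands active in the initial 10 µM screen. GI50 (concentration giving 50% of maximal inhibition of proliferation) and TGI (concentration giving total growth inhibition) were derived from these curves.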

[2] = tested on: SNB-19; experiment: Growth inhibition of human SNB-19 cells assessed as cell growth at 100 uM incubated for 48 hrs by sulforhodamine B assay relative to control; conditions: read-out: Activity
[3] = tested on: SK-MEL-5; experiment: Growth inhibition of human SK-MEL-5 cells incubated for 48 hrs by sulforhodamine B assay; how it was run: as §1
[4] = tested on: SK-MEL-28; experiment: Growth inhibition of human SK-MEL-28 cells incubated for 48 hrs by sulforhodamine B assay; how it was run: as §1
[5] = tested on: MOLT-4; experiment: Growth inhibition of human MOLT-4 cells assessed as cell growth at 100 uM incubated for 48 hrs by sulforhodamine B assay relative to control; conditions: read-out: Activity
[6] = tested on: OVCAR-3; experiment: Growth inhibition of human OVCAR-3 cells assessed as cell growth at 0.01 uM incubated for 48 hrs by sulforhodamine B assay relative to control; conditions: read-out: Activity
[7] = tested on: MDA-MB-231; experiment: Growth inhibition of human MDA-MB-231 cells assessed as cell growth at 1 uM incubated for 48 hrs by sulforhodamine B assay relative to control; conditions: read-out: Activity
[8] = tested on: HCT-116; experiment: Growth inhibition of human HCT-116 cells incubated for 48 hrs by sulforhodamine B assay
How it was run: (§2)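 NCI60 panel at the NCI Developmental Therapeutics Program. Only compounds active in the 10 µM screen went to dose-response testing. GI50, the concentration giving 50% of maximal inhibition of proliferation, and TGI, the concentration giving total growth inhibition, were derived from the dose-response curves.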

[9] = tested on: SK-MEL-2; experiment: Growth inhibition of human SK-MEL-2 cells assessed as cell growth at 0.1 uM incubated for 48 hrs by sulforhodamine B assay relative to control; conditions: read-out: Activity
[10] = tested on: SF-268; experiment: Growth inhibition of human SF-268 cells assessed as cell growth at 0.1 uM incubated for 48 hrs by sulforhodamine B assay relative to control; conditions: read-out: Activity
[11] = tested on: BT-549; experiment: Growth inhibition of human BT-549 cells assessed as cell growth at 0.1 uM incubated for 48 hrs by sulforhodamine B assay relative to control; conditions: read-out: Activity
[12] = tested on: CAKI-1; experiment: Growth inhibition of human CAKI-1 cells incubated for 48 hrs by sulforhodamine B assay; conditions: for CC50: read-out: LC50 (the source's name)
How it was run: (§3)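 NCI Developmental Therapeutics Program NCI60 panel. Compounds that were active in the 10 µM one-dose screen went on to dose–response testing. Growth at each concentration is expressed relative to untreated control (100%). GI50 (concentration giving 50% of maximal inhibition of proliferation) and TGI (concentration giving total growth inhibition) were derived from the curves.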

[13] = tested on: SW-620; experiment: Growth inhibition of human SW-620 cells assessed as cell growth at 1 uM incubated for 48 hrs by sulforhodamine B assay relative to control; conditions: read-out: Activity
[14] = tested on: NCI-H322M; experiment: Growth inhibition of human NCI-H322M cells assessed as cell growth at 0.01 uM incubated for 48 hrs by sulforhodamine B assay relative to control; conditions: read-out: Activity
[15] = tested on: K562; experiment: Growth inhibition of human K562 cells assessed as cell growth at 100 uM incubated for 48 hrs by sulforhodamine B assay relative to control; conditions: read-out: Activity
[16] = tested on: HCC 2998; experiment: Growth inhibition of human HCC 2998 cells assessed as cell growth at 1 uM incubated for 48 hrs by sulforhodamine B assay relative to control; conditions: read-out: Activity; how it was run: as §3
[17] = tested on: HCC 2998; experiment: Growth inhibition of human HCC 2998 cells assessed as cell growth at 0.1 uM incubated for 48 hrs by sulforhodamine B assay relative to control; conditions: read-out: Activity; how it was run: as §3
[18] = tested on: U-251; experiment: Growth inhibition of human U-251 cells incubated for 48 hrs by sulforhodamine B assay; how it was run: as §1
[19] = tested on: MDA-MB-435; experiment: Growth inhibition of human MDA-MB-435 cells assessed as cell growth at 100 uM incubated for 48 hrs by sulforhodamine B assay relative to control; conditions: read-out: Activity
[20] = tested on: KM12; experiment: Growth inhibition of human KM12 cells incubated for 48 hrs by sulforhodamine B assay; how it was run: as §2
[21] = tested on: BT-549; experiment: Growth inhibition of human BT-549 cells incubated for 48 hrs by sulforhodamine B assay; conditions: for CC50: read-out: LC50 (the source's name); how it was run: as §3
[22] = tested on: TK-10; experiment: Growth inhibition of human TK-10 cells assessed as cell growth at 100 uM incubated for 48 hrs by sulforhodamine B assay relative to control; conditions: read-out: Activity
[23] = tested on: A549; experiment: Growth inhibition of human A549/ATCC cells assessed as cell growth at 100 uM incubated for 48 hrs by sulforhodamine B assay relative to control; conditions: read-out: Activity; how it was run: as §3
[24] = tested on: T47D; experiment: Growth inhibition of human T47D cells assessed as cell growth at 0.01 uM incubated for 48 hrs by sulforhodamine B assay relative to control; conditions: read-out: Activity
[25] = tested on: Malme-3M; experiment: Growth inhibition of human Malme-3M cells assessed as cell growth at 100 uM incubated for 48 hrs by sulforhodamine B assay relative to control; conditions: read-out: Activity
[26] = tested on: RXF 393; experiment: Growth inhibition of human RXF 393 cells assessed as cell growth at 1 uM incubated for 48 hrs by sulforhodamine B assay relative to control; conditions: read-out: Activity
[27] = tested on: SW-620; experiment: Growth inhibition of human SW-620 cells assessed as cell growth at 0.1 uM incubated for 48 hrs by sulforhodamine B assay relative to control; conditions: read-out: Activity
[28] = tested on: NCI-H23; experiment: Growth inhibition of human NCI-H23 cells assessed as cell growth at 0.01 uM incubated for 48 hrs by sulforhodamine B assay relative to control; conditions: read-out: Activity
[29] = tested on: IGROV-1; experiment: Growth inhibition of human IGROV-1 cells assessed as cell growth at 1 uM incubated for 48 hrs by sulforhodamine B assay relative to control; conditions: read-out: Activity
[30] = tested on: NCI-H226; experiment: Growth inhibition of human NCI-H226 cells assessed as cell growth at 100 uM incubated for 48 hrs by sulforhodamine B assay relative to control; conditions: read-out: Activity
[31] = tested on: DU-145; experiment: Growth inhibition of human DU-145 cells assessed as cell growth at 1 uM incubated for 48 hrs by sulforhodamine B assay relative to control; conditions: read-out: Activity; how it was run: as §3
[32] = tested on: LOX IMVI; experiment: Growth inhibition of human LOX IMVI cells assessed as cell growth at 100 uM incubated for 48 hrs by sulforhodamine B assay relative to control; conditions: read-out: Activity
[33] = tested on: U-251; experiment: Growth inhibition of human U-251 cells assessed as cell growth at 0.1 uM incubated for 48 hrs by sulforhodamine B assay relative to control; conditions: read-out: Activity
[34] = tested on: HCT-116; experiment: Growth inhibition of human HCT-116 cells assessed as cell growth at 1 uM incubated for 48 hrs by sulforhodamine B assay relative to control; conditions: read-out: Activity
[35] = tested on: OVCAR-8; experiment: Growth inhibition of human OVCAR-8 cells assessed as cell growth at 1 uM incubated for 48 hrs by sulforhodamine B assay relative to control; conditions: read-out: Activity

Nc1c(C(=O)Nc2ccccc2)sc2nc3c(cc12)CN(Cc1ccccc1)CC3
GI50 [1]: 4.09 µM
TGI [1]: 54.7 µM
CC50 [1]: > 100 µM
growth at 100 µM [2]: 25%
GI50 [3]: 9.58 µM
LC50 [3]: > 100 µM
TGI [3]: > 100 µM
GI50 [4]: 23.2 µM
LC50 [4]: > 100 µM
TGI [4]: > 100 µM
growth at 100 µM [5]: 18%
growth at 0.01 µM [6]: 98%
growth at 1 µM [7]: 92%
GI50 [8]: 11 µM
LC50 (concentration killing 50% of cells) [8]: > 100 µM
TGI [8]: > 100 µM
growth at 0.1 µM [9]: 95%
growth at 0.1 µM [10]: 99%
growth at 0.1 µM [11]: 89%
GI50 [12]: 19.7 µM
TGI [12]: > 100 µM
CC50 [12]: > 100 µM
growth at 1 µM [13]: 86%
growth at 0.01 µM [14]: 93%
growth at 100 µM [15]: 12%
growth at 1 µM [16]: 105%
growth at 0.1 µM [17]: 97%
GI50 [18]: 13.9 µM
LC50 (concentration killing 50% of cells) [18]: > 100 µM
TGI [18]: > 100 µM
growth at 100 µM [19]: -6%
GI50 [20]: 19.1 µM
LC50 [20]: > 100 µM
TGI [20]: > 100 µM
GI50 [21]: 16.8 µM
TGI [21]: 92.3 µM
CC50 [21]: > 100 µM
growth at 100 µM [22]: -7%
growth at 100 µM [23]: 17%
growth at 0.01 µM [24]: 99%
growth at 100 µM [25]: 14%
growth at 1 µM [26]: 87%
growth at 0.1 µM [27]: 97%
growth at 0.01 µM [28]: 97%
growth at 1 µM [29]: 101%
growth at 100 µM [30]: 19%
growth at 1 µM [31]: 74%
growth at 100 µM [32]: 20%
growth at 0.1 µM [33]: 98%
growth at 1 µM [34]: 86%
growth at 1 µM [35]: 98%

CCc1ccccc1NC(=O)c1sc2nc3c(cc2c1N)C(=O)CCC3
GI50 [1]: 23.2 µM
TGI [1]: > 100 µM
CC50 [1]: > 100 µM
growth at 100 µM [2]: 11%
GI50 [3]: 0.282 µM
LC50 [3]: > 100 µM
TGI [3]: > 100 µM
GI50 [4]: 0.001 µM
LC50 [4]: > 100 µM
TGI [4]: > 100 µM
growth at 100 µM [5]: 31%
growth at 0.01 µM [6]: 107%
growth at 1 µM [7]: 52%
GI50 [8]: 0.483 µM
LC50 (concentration killing 50% of cells) [8]: > 100 µM
TGI [8]: > 100 µM
growth at 0.1 µM [9]: 104%
growth at 0.1 µM [10]: 93%
growth at 0.1 µM [11]: 101%
GI50 [12]: 0.504 µM
TGI [12]: > 100 µM
CC50 [12]: > 100 µM
growth at 1 µM [13]: 18%
growth at 0.01 µM [14]: 97%
growth at 100 µM [15]: 13%
growth at 1 µM [16]: 56%
growth at 0.1 µM [17]: 96%
GI50 [18]: 0.499 µM
LC50 (concentration killing 50% of cells) [18]: > 100 µM
TGI [18]: 29.1 µM
growth at 100 µM [19]: -48%
GI50 [20]: 0.402 µM
LC50 [20]: > 100 µM
TGI [20]: > 100 µM
GI50 [21]: 27.4 µM
TGI [21]: > 100 µM
CC50 [21]: > 100 µM
growth at 100 µM [22]: 13%
growth at 100 µM [23]: 12%
growth at 0.01 µM [24]: 99%
growth at 100 µM [25]: -5%
growth at 1 µM [26]: -8%
growth at 0.1 µM [27]: 83%
growth at 1 µM [29]: 62%
growth at 100 µM [30]: 18%
growth at 1 µM [31]: 27%
growth at 100 µM [32]: 24%
growth at 1 µM [34]: 27%
growth at 1 µM [35]: 60%
